ChEMBL document CHEMBL3611973, “Synthesis and biological evaluation of a novel betulinic acid derivative as an inducer of apoptosis in human colon carcinoma cells (HT-29)” (Eur J Med Chem, 2015)

Assays:
U-937 = experiment: Cytotoxic activity against human U937 cells assessed as cell growth inhibition after 48 hrs by MTT assay; assay type: functional, cell-based; details: U-937, 48 h
How it was run: (§1)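 Log-phase cells (1.25-2.5×10^4/100 µl; RPMI 1640, HepG2 in high-glucose DMEM, 10% FBS) given compound in DMSO (final <0.1%), 0-50 µM, 48 h, 37 °C, 5% CO2. MTT 4 h, DMSO solubilization, OD 540 nm minus background; viability relative to untreated; IC50 by graphical extrapolation, ≥3 experiments in duplicate.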

HT-29 = experiment: Cytotoxic activity against human HT-29 cells assessed as cell growth inhibition after 48 hrs by MTT assay; assay type: functional, cell-based; details: HT-29, 48 h; how it was run: as §1
Jurkat = experiment: Cytotoxic activity against human Jurkat cells assessed as cell growth inhibition after 48 hrs by MTT assay; assay type: functional, cell-based; how it was run: as §1
HepG2 = experiment: Cytotoxic activity against human HepG2 cells assessed as cell growth inhibition after 48 hrs by MTT assay; assay type: functional, cell-based; details: HepG2, 48 h; how it was run: as §1
MCF7 = experiment: Cytotoxic activity against human MCF7 cells assessed as cell growth inhibition after 48 hrs by MTT assay; assay type: functional, cell-based; details: MCF7, 48 h; how it was run: as §1
PBMC = experiment: Cytotoxic activity against human PBMC cells assessed as cell growth inhibition after 48 hrs by MTT assay; assay type: cell-based; how it was run: as §1

Row | Structure (SMILES) | IC50 (U-937) | IC50 (HT-29) | IC50 (Jurkat) | IC50 (HepG2) | IC50 (MCF7) | IC50 (PBMC)
1 | C=C(C)[C@@H]1CC[C@]2(C(=O)O)CC[C@]3(C)[C@H](CC[C@@H]4[C@@]5(C)CC[C@H](OC(=O)Cn6cc(-c7c[nH]c(=O)[nH]c7=O)nn6)C(C)(C)[C@@H]5CC[C@]43C)[C@@H]12 | > 50 µM | > 50 µM | > 50 µM | > 50 µM | > 50 µM | 
2 | C=C(C)[C@@H]1CC[C@]2(C(=O)O)CC[C@]3(C)[C@H](CC[C@@H]4[C@@]5(C)CC[C@H](OC(=O)Cn6cc(-c7ccc([N+](=O)[O-])cc7)nn6)C(C)(C)[C@@H]5CC[C@]43C)[C@@H]12 | > 50 µM | > 50 µM | 44.8 µM | 42.7 µM | 45.7 µM | > 50 µM
3 | C=C(C)[C@@H]1CC[C@]2(C(=O)O)CC[C@]3(C)[C@H](CC[C@@H]4[C@@]5(C)CC[C@H](OC(=O)Cn6cc(CO[C@@H]7[C@H]8OC(C)(C)O[C@H]8O[C@@H]7[C@H]7COC(C)(C)O7)nn6)C(C)(C)[C@@H]5CC[C@]43C)[C@@H]12 | > 50 µM | > 50 µM | > 50 µM | > 50 µM | > 50 µM | 
4 | C=C(C)[C@@H]1CC[C@]2(C(=O)O)CC[C@]3(C)[C@H](CC[C@@H]4[C@@]5(C)CC[C@H](OC(=O)Cn6cc(-c7cnc(OC)nc7OC)nn6)C(C)(C)[C@@H]5CC[C@]43C)[C@@H]12 | 41.9 µM | 39.8 µM | > 50 µM | > 50 µM | 44.7 µM | > 50 µM
5 | C=C(C)[C@@H]1CC[C@]2(C(=O)O)CC[C@]3(C)[C@H](CC[C@@H]4[C@@]5(C)CC[C@H](OC(=O)Cn6cc(CO[C@@H]7[C@H]8OC(C)(C)O[C@H]8O[C@@H]7[C@H](O)CO)nn6)C(C)(C)[C@@H]5CC[C@]43C)[C@@H]12 | > 50 µM | > 50 µM | > 50 µM | > 50 µM | > 50 µM | 
6 | C=C(C)[C@@H]1CC[C@]2(C(=O)O)CC[C@]3(C)[C@H](CC[C@@H]4[C@@]5(C)CC[C@H](OC(=O)Cn6cc(-c7ccc(C(=O)OC)cc7)nn6)C(C)(C)[C@@H]5CC[C@]43C)[C@@H]12 | > 50 µM | > 50 µM | > 50 µM | > 50 µM | > 50 µM | 
